Results as given in ChEMBL document CHEMBL4028894, “Identification of a New Pyrazolo[1,5-a]quinazoline Ligand Highly Affine to γ-Aminobutyric Type A (GABAA) Receptor Subtype with Anxiolytic-Like and Antihyperalgesic Activity” (J Med Chem, 2017).

Experiments:
[1] = Displacement of [3H]Ro15-1788 from GABAA receptor in bovine cerebral cortex membranes after 90 mins by liquid scintillation counting method; type: cell membranes, Bos taurus, Membrane
Method in brief: (§1)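 Bovine cerebral cortex membranes in 50 mM tris-citrate pH 7.4, with displacement of specific [3H]flumazenil binding. Single-point screen at 10 μM gives % inhibition. Where inhibition exceeds 80%, at least six concentrations tested and Ki derived by iterative curve fitting and the Cheng-Prusoff equation. Five experiments, each in triplicate; mean ± SEM.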

Bos taurus = species: Bos taurus; experiment: Displacement of [3H]Ro15-1788 from GABAA receptor in bovine cerebral cortex membranes at 10 uM after 90 mins by liquid scintillation counting method relative to control; type: cell membranes; settings: Membrane; method in brief: as §1
Mus musculus [2] = experiment: Anxiolytic-like activity in Swiss albino mouse assessed as persistent time in light box at 100 mg/kg, ip administered 40 mins prior to testing by light dark box test (131.9 +/- 6.5 secs); type: functional
Mus musculus [3] = experiment: Anxiolytic-like activity in Swiss albino mouse assessed as persistent time in light box at 10 mg/kg, po administered 30 mins prior to testing by light dark box test (131.9 +/- 6.5 secs); type: functional
Mus musculus [4] = experiment: Anticonvulsant activity in Swiss albino mouse assessed as protection against subcutaneous pentylenetetrazole-induced seizures at 10 mg/kg, po administered 30 mins followed by pentylenetetrazole challenge measured over 30 mins relative to control; type: functional
Method in brief: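 Male Swiss albino mice (23-30 g), 6 per group. Test drug suspended in 1% carboxymethylcellulose, given orally 30 min before PTZ 90 mg/kg s.c. (saline). Clonic generalized convulsions recorded over 30 min. Result expressed as % protection versus vehicle-treated animals (0% protection).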

Mus musculus [5] = experiment: (§2) Reversal of scopolamine-induced amnesic effect in Swiss albino mouse assessed as retention session latency time at 10 mg/kg, po administered 30 mins followed by establishment of training session and immediate addition of scopolamine post session by passive-avoidance test (reference value: 46.3 +/- 7.5 secs); type: functional
Method in brief: (§3)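 Male Swiss albino mice, 8 per group, step-through passive avoidance. Compound given p.o. in 1% carboxymethylcellulose 30 min before training. Scopolamine 1.5 mg/kg in saline given i.p. immediately after training. Punishment on entering the dark compartment is a fall into 10 °C water. Latencies measured at training and at retention 24 h later (max 120 s).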

Mus musculus [6] = experiment: Anxiolytic-like activity in Swiss albino mouse assessed as persistent time in light box at 1 mg/kg, po administered 30 mins prior to testing by light dark box test (131.9 +/- 6.5 secs); type: functional
Mus musculus [7] = experiment: Effect on licking latency time in Swiss albino mouse at 30 mg/kg, po after 60 mins by hot plate test (reference value: 17.9 +/- 1.1 secs); type: ADME, organism-based; settings: in vivo, 1 h
Mus musculus [8] = experiment: Effect on spontaneous motility in Swiss albino mouse at 30 mg/kg, po measured over 5 mins by […] test; type: ADME, organism-based; settings: in vivo
Method in brief: (§4)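 Male Swiss albino mice, 8 per group, hole-board: a 40 cm square with 16 holes. Compound given 30 min before the test. Each mouse explores freely for 5 min. Photobeam counts across quadrants give locomotor activity; photocells in the holes give the number of hole inspections.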

Mus musculus [9] = experiment: Effect on licking latency time in Swiss albino mouse at 30 mg/kg, po after 15 mins by hot plate test (reference value: 18.3 +/- 1.1 secs); type: ADME, organism-based; settings: in vivo, 0.25 h
Mus musculus [10] = experiment: Amnesic effect in Swiss albino mouse assessed as training session latency time at 30 mg/kg, po administered 30 mins prior to testing by passive-avoidance test (reference value: 14.1 +/- 3.4 secs); type: ADME, organism-based; settings: in vivo
Mus musculus [11] = experiment: Antihyperalgesic activity in streptozotocin-induced Swiss albino mouse hyperalgesia model assessed as licking latency time at 30 mg/kg, po after 60 mins by hot plate test (reference value: 9.6 +/- 0.9 secs); type: functional
Mus musculus [12] = experiment: Effect on explorative activity in Swiss albino mouse at 30 mg/kg, po measured over 5 mins by […] test; type: ADME, organism-based; settings: in vivo; method in brief: as §4
Mus musculus [13] = experiment: Anxiolytic-like activity in Swiss albino mouse assessed as persistent time in light box at 30 mg/kg, po administered 30 mins prior to testing in presence of GABAA receptor antagonist flumazenil by light dark box test (131.9 +/- 6.5 secs); type: functional
Mus musculus [14] = experiment: Antihyperalgesic activity in streptozotocin-induced Swiss albino mouse hyperalgesia model assessed as licking latency time at 30 mg/kg, po after 45 mins by hot plate test (reference value: 10.9 +/- 0.8 secs); type: functional
Mus musculus [15] = experiment: Antihyperalgesic activity in streptozotocin-induced Swiss albino mouse hyperalgesia model assessed as licking latency time at 30 mg/kg, po after 30 mins by hot plate test (reference value: 10.2 +/- 0.8 secs); type: functional
Mus musculus [16] = experiment: Effect on licking latency time in Swiss albino mouse at 30 mg/kg, po after 30 mins by hot plate test (reference value: 18.8 +/- 1.2 secs); type: ADME, organism-based; settings: in vivo, 0.5 h
Mus musculus [17] = experiment: Effect on licking latency time in Swiss albino mouse at 30 mg/kg, po after 45 mins by hot plate test (reference value: 18 +/- 0.9 secs); type: ADME, organism-based; settings: in vivo, 0.75 h
Rattus norvegicus [18] = experiment: Antihyperalgesic activity in Sprague-Dawley rat peripheral mononeuropathy model assessed as ipsilateral paw pressure at 10 mg/kg, po after 30 mins by analgesimeter (41.7 +/- 3.6 g); type: functional
NSC = experiment: Cytotoxicity against human H9-derived neural stem cells assessed as effect on cell viability at 1 to 1000 nM after 72 hrs by MTS assay; type: cell-based; settings: 1 µM
Method in brief: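 Neural stem cells derived from H9 were grown on polyornithine/laminin and differentiated for 7 days in serum-free Neurobasal with 2% B-27, 2 mM L-glutamine and 5 μM retinoic acid. Cells then exposed 72 h to 1 nM-1 μM compound. MTS absorbance read at 490, background subtracted, expressed as % of untreated cells. Three independent experiments, each in triplicate.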

Mus musculus [19] = experiment: Effect on motor coordination in Swiss albino mouse at 30 mg/kg, po measured over 30 secs at 15 to 60 mins post drug administration by rota rod test; type: ADME, organism-based; settings: in vivo
Method in brief: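 Male Swiss albino mice, 8 per group. Oral dose in 1% carboxymethylcellulose. Rota rod turning at 16 r.p.m. Falls from the rod counted over 30 s, measured before dosing and every 15 min up to 60 min after.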

Rattus norvegicus [20] = experiment: Antihyperalgesic activity in Sprague-Dawley rat peripheral mononeuropathy model assessed as ipsilateral paw pressure at 30 mg/kg, po after 45 mins by analgesimeter (36.9 +/- 3.8 g); type: functional
Mus musculus [21] = experiment: Antihyperalgesic activity in streptozotocin-induced Swiss albino mouse hyperalgesia model assessed as licking latency time at 30 mg/kg, po after 15 mins by hot plate test (reference value: 9.4 +/- 1.1 secs); type: functional
Mus musculus [22] = experiment: Anxiolytic-like activity in Swiss albino mouse assessed as persistent time in light box at 30 mg/kg, po administered 30 mins prior to testing by light dark box test (131.9 +/- 6.5 secs); type: functional
Mus musculus [23] = experiment: Anticonvulsant activity in Swiss albino mouse assessed as protection against subcutaneous pentylenetetrazole-induced seizures at 30 mg/kg, po administered 30 mins followed by pentylenetetrazole challenge measured over 30 mins relative to control; type: functional
Method in brief: (§5)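 Male Swiss albino mice, 6 per group. Compound given p.o. in 1% carboxymethylcellulose. Pentylenetetrazole 90 mg/kg in saline given s.c. 30 min later. Occurrence of clonic generalized convulsions noted over 30 min. Result expressed as % protection, with the vehicle group taken as 0%.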

Mus musculus [24] = experiment: Anticonvulsant activity in Swiss albino mouse assessed as protection against subcutaneous pentylenetetrazole-induced seizures at 100 mg/kg, po administered 30 mins followed by pentylenetetrazole challenge measured over 30 mins relative to control; type: functional; method in brief: as §5
Mus musculus [25] = experiment: as §2, with “30” for “10”; type: functional; method in brief: as §3
Rattus norvegicus [26] = experiment: Antihyperalgesic activity in Sprague-Dawley rat peripheral mononeuropathy model assessed as ipsilateral paw pressure at 30 mg/kg, po after 15 mins by analgesimeter (33.7 +/- 3.2 g); type: functional
Mus musculus [27] = experiment: as §2, with “training” for “retention”, “30” for “10”, “15.9” for “46.3”, “3” for “7.5”; type: functional; method in brief: as §3
Mus musculus [28] = experiment: Amnesic effect in Swiss albino mouse assessed as retention session latency time at 30 mg/kg, po administered 30 mins prior to testing by passive-avoidance test (reference value: 98.4 +/- 8.8 secs); type: ADME, organism-based; settings: in vivo
Rattus norvegicus [29] = experiment: Antihyperalgesic activity in Sprague-Dawley rat peripheral mononeuropathy model assessed as ipsilateral paw pressure at 30 mg/kg, po after 30 mins by analgesimeter (41.7 +/- 3.6 g); type: functional
Rattus norvegicus [30] = experiment: Antihyperalgesic activity in Sprague-Dawley rat peripheral mononeuropathy model assessed as ipsilateral paw pressure at 10 mg/kg, po after 15 mins by analgesimeter (33.7 +/- 3.2 g); type: functional
Rattus norvegicus [31] = experiment: Antihyperalgesic activity in Sprague-Dawley rat peripheral mononeuropathy model assessed as ipsilateral paw pressure at 10 mg/kg, po after 45 mins by analgesimeter (36.9 +/- 3.8 g); type: functional
Rattus norvegicus [32] = experiment: Effect on pain threshold in contralateral paw in Sprague-Dawley rat peripheral mononeuropathy model at 30 mg/kg, po; type: ADME, organism-based; settings: in vivo
Mus musculus [33] = experiment: as §2, with “training” for “retention”, “15.9” for “46.3”, “3” for “7.5”; type: functional; method in brief: as §3

COc1ccc2c(c1)-n1ncc(C(=O)OCc3ccccc3)c1NC2
Ki [1]: 34 nM | inhibition (Bos taurus): > 80%

COc1ccc2cnc3c(C(=O)OCc4ccco4)cnn3c2c1
Ki [1]: 15.2 nM | inhibition (Bos taurus): > 80%

CCOC(=O)c1ncn2c1CN(C)C(=O)c1cc(F)ccc1-2 [FLUMAZENIL]
Time (Mus musculus [2]): 127.5 s

COc1ccc2cnc3c(C#N)cnn3c2c1
Ki [1]: 378 nM | inhibition (Bos taurus): > 80%

CN1C(=O)CN=C(c2ccccc2)c2cc(Cl)ccc21 [DIAZEPAM]
Ki [1]: 12.3 nM | Time (Mus musculus [3]): 165.6 s | Activity (Mus musculus [4]): 100%

CCOC(=O)c1cnn2c1ncc1ccc(OC)cc12
Ki [1]: 102 nM | inhibition (Bos taurus): > 80%

O=C(OCc1cccs1)c1cnn2c1ncc1ccccc12
Ki [1]: 13.2 nM | inhibition (Bos taurus): > 80%

COc1ccc2cnc3c(C(=O)OCc4ccccc4)cnn3c2c1
Ki [1]: 19 nM | inhibition (Bos taurus): > 80%

CCOC(=O)c1cnn2c1NCc1ccc(OC)cc1-2
Ki [1]: 376 nM | inhibition (Bos taurus): > 80%

CCOC(=O)c1cnn2c1ncc1ccccc12
Ki [1]: 529 to 835 nM | inhibition (Bos taurus): > 80%

CCOC(=O)c1cnn2c1[nH]c(=O)c1ccc(OC)cc12
inhibition (Bos taurus): 2%

COc1ccc2cnc3c(C(=O)OC(C)C)cnn3c2c1
Ki [1]: 97.4 nM | inhibition (Bos taurus): > 80%

COCCOc1ccc2cnc3c(C#N)cnn3c2c1
inhibition (Bos taurus): 53%

COc1ccccc1COC(=O)c1cnn2c1ncc1ccccc12
Ki [1]: 3.16 nM | inhibition (Bos taurus): > 80%

COc1ccc2cnc3c(C(=O)OCc4cccs4)cnn3c2c1
Ki [1]: 16.7 nM | inhibition (Bos taurus): > 80%

COc1ccc2cnc3c(C(=O)OCc4ccccc4OC)cnn3c2c1
Time (Mus musculus [5]): 53.1 s | Ki [1]: 0.27 nM | Time (Mus musculus [6]): 133.1 s | Time (Mus musculus [7]): 17.5 s | Activity (Mus musculus [8]): Non-Toxic | Time (Mus musculus [9]): 17.3 s | Time (Mus musculus [10]): 16.5 s | Time (Mus musculus [11]): 11.2 s | Activity (Mus musculus [12]): Non-Toxic | Time (Mus musculus [13]): 136.4 s | Time (Mus musculus [14]): 13.1 s | Time (Mus musculus [15]): 15.5 s | Time (Mus musculus [16]): 17.2 s | inhibition (Bos taurus): > 80% | Time (Mus musculus [17]): 18.4 s | Activity (Rattus norvegicus [18]): 41.7 g | Activity (NSC): Non-Toxic | Activity (Mus musculus [19]): Non-Toxic | Activity (Rattus norvegicus [20]): 35.9 g | Time (Mus musculus [21]): 16.6 s | Time (Mus musculus [22]): 165.7 s | Activity (Mus musculus [23]): 10% | Activity (Mus musculus [24]): 10% | Time (Mus musculus [25]): 60.4 s | Activity (Rattus norvegicus [26]): 52.4 g | Time (Mus musculus [27]): 17.52 s | Time (Mus musculus [28]): 105.6 s | Activity (Rattus norvegicus [29]): 41.7 g | Activity (Rattus norvegicus [30]): 39.8 g | Time (Mus musculus [3]): 169.6 s | Activity (Rattus norvegicus [31]): 36.9 g | Activity (Rattus norvegicus [32]): Non-Toxic | Activity (Mus musculus [4]): 0% | Time (Mus musculus [33]): 17.5 s

N#Cc1cnn2c1ncc1ccccc12
inhibition (Bos taurus): 27%

O=C(OCc1ccccc1)c1cnn2c1ncc1ccccc12
Ki [1]: 25.9 nM | inhibition (Bos taurus): > 80%

COc1ccc2c(c1)-n1ncc(C(=O)OCc3ccccc3OC)c1NC2
Ki [1]: 16 nM | inhibition (Bos taurus): > 80%
